The structures appear in SMILES notation.

The data set can be described thus: Toxicity liver stage against HepG2, at 10uM. On the set-up: test concentration 10 uM, cell line HepG2-A16-CD81EGFP. The data set is classed as cell-based. To be noted: human, HepG2-A16-CD81EGFP cells; read-out: INHIBITION
The essentials: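 Uninfected HepG2-A16-CD81EGFP cells, 3 × 10^3 per well, 1536-well, plated on prespotted compound at 10 μM final, parasite-free screening media added to match infected plates; puromycin 10 μM positive, DMSO 0.5% negative; run in parallel with 48 h PbLuc assay at 37 °C, 5% CO2; viability by CellTiter-Glo luminescence, normalized to controls.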
Regarding `Cc1sc(N)nc1-c1ccc(Cl)cc1`, the cytotoxicity at 10 µM was -2.75%.
Next, `CCCc1cc(=O)[nH]c2nnc(SCC(=O)OCC)n12`: 10.8%.
As for `O=C(c1nnn(-c2ccccc2)n1)N(CCO)CCO`, the figure is -1.48%; as for `CC(=O)N1CCCC2(CN(Cc3ccncc3)CCO2)C1` (centres undefined), 7.22%; as for `Cn1cc(C(=O)N[C@H]2CN(S(C)(=O)=O)[C@@H]3CCCO[C@H]23)cn1`, -16%.
`c1nc(N2CCOCC2)nc2c1COCC21CCN(CC2CC2)C1` (centres undefined): the cytotoxicity at 10 µM was 9.69%.
Next, `CCOc1ccc(CNCCCn2ccnc2)cc1OC`: -4.78%; `NC(=O)c1ccc2c(c1)nc1n2CCN(Cc2ccco2)C1`: -11.3%; `CN1CCN(c2ncccn2)CC1C(N)=O` (centres undefined): 15.4%.
Next, `CC(C)Nc1n[nH]c2nc(C3CCN(C(=O)c4ccccn4)C3)ccc12` (centres undefined): 17%; `CN1CCCC(Cc2nccnc2Cl)CC1` (centres undefined): 0.368%.
With `CC(C)N1CCC(c2cccc(C(=O)N(C)C)n2)CC1`, the cytotoxicity at 10 µM worked out at 9.23%.
Next, `NC(=O)C1(c2cnccn2)CCCN1Cc1ccc(Cl)cc1` (centres undefined): -0.085%; `CNC(=O)CCc1cc(C)nc(C2CCCN2)n1` (centres undefined): 1.77%; `Cc1ccc(CNC(=O)N2CCN(S(C)(=O)=O)CC2)n1C`: 2.22%.
Next, `COC(=O)c1cc(NCC(=O)NC(N)=O)cc(C(F)(F)F)c1`: -1.06%; `CCc1nc(CN2CCCC(N(C)CCn3cncn3)C2)no1` (centres undefined): -6.5%; `O=C(NCc1ccccc1CN1CCCCC1)Nc1nncs1`: 0.513%.
As for `COc1cc(NC(=O)c2ccc(C)cc2C)c(C(=O)N(C)C)cc1OC`, the figure is -0.414%; as for `CSCC(CCO)NC(=O)Nc1ccc(C)cc1C` (centres undefined), 1.82%.
On to `COc1ccnc(NC(=O)c2ccsc2)c1`, for which the cytotoxicity at 10 µM was -0.747%.
As for `O=C(c1cnccn1)N1CCN(c2ccnc3ccsc23)CC1`, the figure is 12.6%; as for `Cc1cccc(C)c1OCCNC(=O)C[S+]([O-])C1CCCC1` (centres undefined), -136%; as for `CC(C)c1nc(/C=C/c2ccc(O)c(Cl)c2)ncc1C(=O)O`, -1.7%.
As for `CNS(=O)(=O)CC(=O)NC(C)Cc1cccc(Cl)c1` (centres undefined), the figure is -8.15%; as for `COc1ccc(CCn2cnc(C#N)n2)cc1`, 0.866%; as for `CC(O)CN1CCC(CN(C)Cc2cccc(C#N)c2)CC1` (centres undefined), -1.3%.
As for `Cc1ccc(S(C)(=O)=O)cc1C(=O)NS(C)(=O)=O`, the figure is -11.4%; as for `O=C(Cn1cc(-c2ccccc2)cn1)N1CCNC1=O`, 6.74%.
In the case of `O=C1C(Nc2ccc3nccnc3n2)CCN1c1ccccc1F` (centres undefined), the cytotoxicity at 10 µM was -10%.
Next, `O=C1CC(Nc2ccc3nccnc3n2)CN1c1ccccc1` (centres undefined): -7.76%; `CC(C)(C)c1ncc(CNCC2CCCn3ccnc32)s1` (centres undefined): -6.76%; `OCC1CCCN1c1cc(NCCc2c[nH]c3ccccc23)ncn1` (centres undefined): -7.06%.
`COc1cc(-c2cc(OC)c(OC)c(OC)c2)ncn1`: the cytotoxicity at 10 µM was -2.31%.
Next, `CC(C)Nc1nc2c(s1)C(=O)CN(C(=O)NCCc1ccccc1)C2`: -5.55%; `Cc1ccc([C@@H]2CN(C(=O)c3cc(C)no3)C[C@H]2NC(=O)C2CC2)cc1`: -1.82%.
As for `CCS(=O)(=O)c1ncc(CN(C)C)n1Cc1ccccc1`, the figure is 1.73%; as for `COCc1cn(CC2CCN(Cc3nc(C)c[nH]3)CC2)nn1`, 0.622%; as for `CCCc1cc(NCCCC2CCOC2)n2nccc2n1` (centres undefined), -0.247%.
As for `CCc1nnc(CN(C)Cc2nc(-c3ccccc3Cl)oc2C)o1`, the figure is -7.43%; as for `O=C(CCCN1CCCCC1)N1CCC(c2nnc[nH]2)CC1`, -7.92%; as for `COCCN(Cc1cccs1)C(=O)c1ccc(=O)n(C)c1`, -4.78%.
Regarding `COc1ccc2[nH]c(CNc3cc(C4CCNCC4)nc(C)n3)cc2c1`, the cytotoxicity at 10 µM was -13.4%.
In the case of `Cc1[nH]c2c(F)cccc2c1CC(=O)NCc1csc(N(C)C)n1`, the cytotoxicity at 10 µM was -1.43%.
As for `COc1cccc(CNC2CCSC2)c1OC` (centres undefined), the figure is 2.25%; as for `Cn1ccnc1SCCNc1cc(N2CCOCC2)ncn1`, 4.91%; as for `CN(Cc1n[nH]c2c1CCC2)C(=O)c1cc(-c2cccn2C)n[nH]1`, 5.12%.
Next, `Cc1ccc(Cl)c(CN2CCC(c3nccn3C(C)C)CC2)c1F`: 4.8%; `CCc1ncc2c(n1)CN(C(=O)COC)C2`: -19.4%.
As for `CNc1nc(C(=O)N2CCCC(c3nccn3CC3CCC3)C2)cs1` (centres undefined), the figure is -16.7%; as for `CNS(=O)(=O)c1ccc(C)c(C(=O)NCCNc2ncccn2)c1`, -1.87%.
Take `COc1c(CNCCC(=O)NC2CCCCC2)c(C(C)C)nn1C`: the cytotoxicity at 10 µM is -10.4%.
Next, `COc1cc(NC(=O)CCn2nc(-c3cccs3)oc2=O)cc(OC)c1`: 2.9%.
In the case of `COc1ncccc1CNC(=O)c1cnc(C)cn1`, the cytotoxicity at 10 µM was -4.69%.
Take `COCCN(Cc1nc2c(cnn2C)c(=O)[nH]1)C(C)COC` (centres undefined): the cytotoxicity at 10 µM is -4.6%.
As for `Cc1cc(CN2CCN(C(=O)NCc3ccoc3)CC2)no1`, the figure is -22.5%; as for `Cc1noc(C)c1CN1CCOC(CNc2cccnn2)C1` (centres undefined), -19%; as for `Cc1noc(CCCC(=O)NCC2CCS(=O)(=O)C2)n1` (centres undefined), -16.4%.
As for `CN(C)c1cc(CNC(=O)c2ccc(F)cc2)ccn1`, the figure is -22.9%; as for `OCC1CCCN1c1cc(NCc2cccnc2)ncn1` (centres undefined), -16.6%.
Next, `Cc1ncsc1CNC(=O)N(CCCO)C1CCc2ccccc21` (centres undefined): -9.99%.
With `CCN1CCN(c2ccc(CNC(=O)Cc3c(C)noc3C)cn2)CC1`, the cytotoxicity at 10 µM is -12.2%.
As for `Cc1cc(NC(=O)CN2CCCC2c2noc(C(C)C)n2)on1` (centres undefined), the figure is -6.31%; as for `COc1cccc(C(=O)NC(CC(=O)O)c2cccs2)c1OC` (centres undefined), -8.66%; as for `Cn1nc2c(cc1=O)CN(CCN1CCCC1=O)CC2`, -31.1%.
Next, `COc1cccc(C(=O)N2CCCCC2c2nccs2)c1OC` (centres undefined): -14.4%; `CC(C)Oc1ncccc1CNC(=O)c1ccc(=O)[nH]n1`: -23.8%.
As for `CC(C)c1noc(CCCC(=O)NC2CCS(=O)(=O)C2)n1` (centres undefined), the figure is 4.67%; as for `CC(C)c1nnc2n1CCN(C(=O)c1ccc3cc[nH]c3c1)C2`, 4.02%; as for `O=C(c1ccccc1-n1cccn1)N1CCCN(c2cccnn2)CC1`, 7.03%.
Regarding `Cc1noc([C@@H]2C[C@H]3CN(CC4CCOCC4)C[C@H]3O2)n1`, the cytotoxicity at 10 µM is -137%.
As for `CNC(=O)C1Cn2ccnc2C2(CCN(C(=O)c3ccoc3C)CC2)O1` (centres undefined), the figure is -157%.
Next, `O=C1COC2(CCN(Cc3ccc(F)cc3)CC2)CN1`: -25.7%; `CC(C)Nc1ccc2nc(C3CCN(C(C)C)CC3)nn2c1`: -20.4%.

The values above are taken from ChEMBL document CHEMBL4513216, “Probing the Open Global Health Chemical Diversity Library for Multistage-Active Starting Points for Next-Generation Antimalarials” (ACS Infect Dis, 2020).
